In PMC11164251 (International journal of biological macromolecules, 2023):
Substitutions are numbered along the chain they refer to. Read-outs that look alike come from different tables or passages of the source. Peptide text beside a SMILES is read from it.

Tests used:
ScTFIIS LW domain [1] = target: ScTFIIS LW domain (Saccharomyces cerevisiae, UniProt P07273, W72A); type: binding; conditions: ScTFIIS1–81 LW mutant W72A; ITC, pH 7.4, 200 mM NaCl, 25 °C
ScTFIIS LW domain [2] = target: ScTFIIS LW domain (Saccharomyces cerevisiae, UniProt P07273, K66A); type: binding; conditions: ScTFIIS1–81 LW mutant K66A, pH 7.4, 25 °C
ScTFIIS LW domain [3] = target: ScTFIIS LW domain (Saccharomyces cerevisiae, UniProt P07273, L41A); type: binding; conditions: ScTFIIS1–81 LW mutant L41A, pH 7.4, 25 °C
ScTFIIS LW domain [4] = target: ScTFIIS LW domain (Saccharomyces cerevisiae, UniProt P07273, I69A); type: binding; conditions: ScTFIIS1–81 LW mutant I69A, pH 7.4, 25 °C
ScTFIIS LW domain [5] = target: ScTFIIS LW domain (Saccharomyces cerevisiae, UniProt P07273); type: binding
HsTFIIS LW domain [6] = target: HsTFIIS LW domain (Homo sapiens, UniProt P23193, K67A); assay: ITC of HsLeo1 peptides with the HsTFIIS LW domain; type: binding; conditions: HsTFIIS1–96 LW mutant K67A, pH 7.4, 200 mM NaCl, 25 °C
Outline: (§1)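 Recombinant N-His-tagged LW domain (wild type or point mutant), expressed in E. coli BL21 (DE3) (0.5 mM IPTG, 16 °C, 20 h) and purified by Ni-NTA, gel filtration and ion exchange. ITC: 50 uM protein in cell, 1mM synthetic Leo1 peptides in syringe, 16 × 2 μl injections at 120 s intervals. Buffer: 25 mM Tris, 200 mM NaCl, 1 mM EDTA, 1 % glycerol, pH 7.4, 25 °C. Peptide-into-buffer heat of dilution subtracted.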

HsTFIIS LW domain [7] = target: HsTFIIS LW domain (Homo sapiens, UniProt P23193, W73A); assay: ITC of HsLeo1 peptides with the HsTFIIS LW domain; type: binding; conditions: HsTFIIS1–96 LW mutant W73A, pH 7.4, 200 mM NaCl, 25 °C
Outline: as §1

HsTFIIS LW domain [8] = assay: ITC of HsLeo1 peptides with the HsTFIIS LW domain; type: binding, Homo sapiens; conditions: HsTFIIS LW domain mutant printed as W339A
Outline: as §1

HsTFIIS LW domain [9] = target: HsTFIIS LW domain (Homo sapiens, UniProt P23193, I70A); assay: ITC of HsLeo1 peptides with the HsTFIIS LW domain; type: binding; conditions: HsTFIIS1–96 LW mutant I70A, pH 7.4, 200 mM NaCl, 25 °C
Outline: as §1

HsTFIIS LW domain [10] = target: HsTFIIS LW domain (Homo sapiens, UniProt P23193, L41A); assay: ITC of HsLeo1 peptides with the HsTFIIS LW domain; type: binding; conditions: HsTFIIS1–96 LW mutant L41A, pH 7.4, 200 mM NaCl, 25 °C
Outline: as §1

HsTFIIS LW domain [11] = target: HsTFIIS LW domain (Homo sapiens, UniProt P23193); assay: ITC of HsLeo1 peptides with the HsTFIIS LW domain; type: binding; conditions: pH 7.4, 25 °C
Outline: as §1

[12] = target: TbTFIIS2–2 LW domain (residue 251–359) F340A (T. brucei); assay: ITC
[13] = target: TbTFIIS2–2 LW domain (residue 251–359) L336A (T. brucei); assay: ITC
[14] = target: HsTFIIS LW domain without the C-terminus (residue 1–78) (H. sapiens, UniProt P23193 1-78); assay: ITC
[15] = target: HsTFIIS LW domain (residue 1–96) K67A (H. sapiens, UniProt P23193 1-96, K67A); assay: ITC
[16] = target: HsTFIIS LW domain (residue 1–96), wild type (H. sapiens, UniProt P23193 1-96); assay: ITC
[17] = target: T1, ScTFIIS LW domain (residue 1–81) I69A (S. cerevisiae, UniProt P07273 1-81, I69A); assay: ITC
T1 sequence (looked up): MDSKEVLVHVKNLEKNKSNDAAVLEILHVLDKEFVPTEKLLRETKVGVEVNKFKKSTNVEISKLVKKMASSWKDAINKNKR

[18] = target: T2, ScTFIIS LW domain (residue 1–81), wild type (S. cerevisiae, UniProt P07273 1-81); assay: ITC
T2 sequence (looked up): T1 sequence (looked up) with A69I

[19] = target: T3, ScTFIIS LW domain (residue 1–81) K66A (S. cerevisiae, UniProt P07273 1-81, K66A); assay: ITC
T3 sequence (looked up): T1 sequence (looked up) with K66A, A69I

[20] = target: T4, ScTFIIS LW domain (residue 1–81) L41A (S. cerevisiae, UniProt P07273 1-81, L41A); assay: ITC
T4 sequence (looked up): T1 sequence (looked up) with L41A, A69I

[21] = target: T5, ScTFIIS LW domain, longer version (residue 1–93) (S. cerevisiae, UniProt P07273 1-93); assay: ITC
T5 sequence (looked up): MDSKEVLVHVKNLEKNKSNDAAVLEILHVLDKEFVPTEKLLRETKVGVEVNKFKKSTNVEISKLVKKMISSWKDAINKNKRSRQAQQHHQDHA

Molecule: CC(C)C[C@H](NC(=O)[C@H](CCC(=O)O)NC(=O)[C@H](C)NC(=O)[C@H](CC(=O)O)NC(=O)[C@H](CCC(=O)O)NC(=O)[C@@H](N)CCC(=O)O)C(=O)N[C@@H](CC(=O)O)C(=O)N[C@@H](CC(=O)O)C(=O)N[C@@H](CC(C)C)C(=O)N[C@@H](Cc1ccccc1)C(=O)NCC(=O)N[C@@H](CC(=O)O)C(=O)N[C@@H](CC(=O)O)C(=O)N[C@@H](CC(N)=O)C(=O)N[C@@H](CC(=O)O)C(=O)O [ScLeo1_54–68] (H-EEDAELDDLFGDDND-OH; N-terminus and C-terminus assumed)
- Kd (ScTFIIS LW domain [1]): weak binding
- N (ITC binding stoichiometry) (ScTFIIS LW domain [2]): 0.95
- N (ITC binding stoichiometry) (ScTFIIS LW domain [3]): 1.03
- N (ITC binding stoichiometry) (ScTFIIS LW domain [4]): 0.99
- N (ITC binding stoichiometry) (ScTFIIS LW domain [5]; ScTFIIS LW1–93, pH 7.4, 25 °C): 1.04
- N (ITC binding stoichiometry) (ScTFIIS LW domain [5]; wild type ScTFIIS1–81 LW, pH 7.4, 25 °C): 1.00

Molecule: CC(C)C[C@H](NC(=O)[C@H](CCC(=O)O)NC(=O)[C@H](CCCCN)NC(=O)[C@H](CC(N)=O)NC(=O)[C@H](CO)NC(=O)[C@@H]1CCCN1C(=O)[C@@H](N)CCC(N)=O)C(=O)N[C@@H](Cc1ccccc1)C(=O)NCC(=O)N[C@@H](CC(=O)O)C(=O)N[C@@H](CC(=O)O)C(=O)N[C@@H](CO)C(=O)N[C@@H](CCC(=O)O)C(=O)N[C@@H](CC(=O)O)C(=O)N[C@@H](CCC(=O)O)C(=O)NCC(=O)O [HsLeo1_55–70] (H-QPSNKELFGDDSEDEG-OH; N-terminus and C-terminus assumed)
- Kd (HsTFIIS LW domain [6]): weak binding
- Kd (HsTFIIS LW domain [7]): no binding
- binding (ITC), result in words (HsTFIIS LW domain [8]): abolishes the interactions
- Kd (HsTFIIS LW domain [9]): no binding
- Kd (HsTFIIS LW domain [10]): no binding
- N (ITC binding stoichiometry) (HsTFIIS LW domain [11]; HsTFIIS1–78 LW): 1.00
- N (ITC binding stoichiometry) (HsTFIIS LW domain [11]; wild type HsTFIIS1–96 LW): 0.96

Molecule: TbLeo1 peptide (residue 71–86) containing the LFG motif
- Kd [12]: 9.33 µM
- Kd [13]: 1.11 µM

Molecule: ADMEDLFGSDADSEA (peptide, UniProt Q8WVC0 2-16, looked up) [HsLeo1 peptide (residue 2–16) containing an LFG motif]
- stoichiometry N [14]: 1
- stoichiometry N [15]: 1
- stoichiometry N [16]: 1

Molecule: QPSNKELFGDDSEDEG (peptide, UniProt Q8WVC0 55-70, looked up) [HsLeo1 peptide (residue 55–70) containing an LFG motif]
- Kd [14]: 57.6 µM
- stoichiometry N [14]: 1
- Kd [16]: 44 µM
- stoichiometry N [16]: 0.96

Molecule: EEDAELDDLFGDDND (peptide, UniProt P38439 54-68, looked up) [ScLeo1 peptide (residue 54–68) containing the LFG motif]
- Kd [17]: 44 µM
- stoichiometry N [17]: 0.99
- Kd [18]: 3.3 µM
- stoichiometry N [18]: 1
- Kd [19]: 5.1 µM
- stoichiometry N [19]: 0.95
- Kd [20]: 37 µM
- stoichiometry N [20]: 1.03
- Kd [21]: 1.39 µM
- stoichiometry N [21]: 1.04
